Data from ChEMBL document CHEMBL4325877, “Synthesis of novel benzbromarone derivatives designed to avoid metabolic activation” (Bioorg Med Chem Lett, 2018).

Key:
[1] = system: Hepatocyte; assay: Cytotoxicity in hepatocytes isolated from CYP activator dexamethasone-treated C57BL/6J mouse at 5 uM after 18 hrs by LDH assay relative to control; format: ADME, cell-based
How it was run: (§1)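 Hepatocytes from mice pretreated with dexamethasone to induce CYP enzymes; compounds at 1 or 5 µM. Cytotoxicity read as LDH release after drug exposure (text gives 16 hr, legend 18 hr). Values are averages of duplicate experiments.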

[2] = molecular target: T1, Solute carrier family 22 member 12 (Homo sapiens, UniProt Q96S37); assay: Inhibition of human URAT1 expressed in HEK293 cells assessed as inhibition of [14C]-urate uptake at 10 uM after 2 mins by beta-scintillation counting analysis; format: cell-based; conditions: hek293, 2 min
T1 sequence (Q96S37 whole entry): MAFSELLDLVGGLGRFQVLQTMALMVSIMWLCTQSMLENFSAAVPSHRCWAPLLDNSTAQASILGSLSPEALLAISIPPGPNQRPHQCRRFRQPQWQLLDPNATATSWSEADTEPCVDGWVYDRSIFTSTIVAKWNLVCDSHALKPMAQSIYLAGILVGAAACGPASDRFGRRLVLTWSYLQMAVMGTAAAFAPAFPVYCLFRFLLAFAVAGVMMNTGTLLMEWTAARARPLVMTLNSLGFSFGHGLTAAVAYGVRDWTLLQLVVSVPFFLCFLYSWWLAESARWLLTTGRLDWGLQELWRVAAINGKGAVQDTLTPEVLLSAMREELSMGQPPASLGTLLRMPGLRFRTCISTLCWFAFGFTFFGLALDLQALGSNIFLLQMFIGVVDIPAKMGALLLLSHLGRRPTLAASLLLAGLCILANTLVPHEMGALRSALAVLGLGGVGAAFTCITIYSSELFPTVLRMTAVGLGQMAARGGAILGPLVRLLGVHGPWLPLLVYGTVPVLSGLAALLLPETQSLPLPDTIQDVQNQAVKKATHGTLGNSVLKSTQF
How it was run: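 HEK cells overexpressing hURAT1; uric acid uptake measured in presence of compound at 10 µM. Uptake expressed as percent of vehicle control (0.5% DMSO, no inhibitor). Mean ± SD, n = 4.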

[3] = Toxicity in liver microsomes isolated from CYP activator dexamethasone-treated Sprague-Dawley rat assessed as induction of mitochondrial permeability transition by measuring mitochondrial swelling at 50 uM measured after 30 mins in absence of NADPH; design: species or system Microsome; conditions: 0.5 h
How it was run: (§2)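 Compound (50 µM) incubated with dexamethasone-treated rat liver microsomes at 37 °C, with or without NADPH, for 30 min. Isolated mitochondrial fraction then added. Swelling followed as absorbance change at 540 nm over time, and area over the curve integrated as the MPT index. Mean ± SD, n = 3.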

[4] = Toxicity in liver microsomes isolated from CYP activator dexamethasone-treated Sprague-Dawley rat assessed as induction of mitochondrial permeability transition by measuring mitochondrial swelling at 50 uM measured after 30 mins in presence of NADPH; design: species or system Microsome; conditions: 0.5 h; how it was run: as §2
[5] = system: Hepatocyte; assay: Cytotoxicity in hepatocytes isolated from CYP activator dexamethasone-treated C57BL/6J mouse after 18 hrs by LDH assay relative to control; format: ADME, cell-based; how it was run: as §1
[6] = molecular target: T2, URAT1 (SLC22A12) (Homo sapiens, UniProt Q96S37); assay: Inhibition of human URAT1 expressed in HEK293 cells assessed as [14C]-urate uptake at 10 uM after 2 mins by beta-scintillation counting analysis relative to control; format: cell-based; design: scale not given: the % may be the effect or the level left; conditions: HEK293 cells expressing human URAT1, probe [14C]-urate, read-out: Activity
T2 sequence (Q96S37 whole entry): T1 sequence (Q96S37 whole entry)

[7] = system: Hepatocyte; assay: Cytotoxicity in hepatocytes isolated from CYP activator dexamethasone-treated C57BL/6J mouse at 1 uM after 18 hrs by LDH assay relative to control; format: ADME, cell-based; how it was run: as §1

Row | Structure (SMILES) | Activity [1] | inhibition (INH) [2] | Activity [3] | Activity [4] | Activity [5] | activity at 2 min, 10 µM [6] | Activity [7]
1 | CCc1oc2ccccc2c1C(=O)c1cccc(O)c1Br | < 16% | Active | Non-Toxic | Non-Toxic |  |  | 
2 | CCc1oc2ccccc2c1C(=O)c1ccc(Br)c(O)c1Br | < 16% | Active | Non-Toxic | Non-Toxic |  |  | 
3 | CCc1oc2ccccc2c1C(=O)c1cc(O)cc(Br)c1 | < 16% | Active | Non-Toxic | Non-Toxic |  |  | 
4 | CCc1oc2ccccc2c1C(=O)c1cc(O)ccc1Br | < 16% | Active | Non-Toxic | Non-Toxic |  |  | 
5 | CCc1oc2ccccc2c1C(=O)c1cc(O)c(Br)cc1Br | < 16% | Active | Non-Toxic | Non-Toxic |  |  | 
6 | CCc1oc2ccccc2c1C(=O)c1cc(Br)c(O)c(Br)c1 [BENZBROMARONE] | 52% |  | Non-Toxic | Toxic | Dose-dependent effect | < 10% | 27%
7 | CCc1oc2ccccc2c1C(=O)c1ccc(Br)c(O)c1 | < 16% | Active | Non-Toxic | Non-Toxic |  |  | 
